ChEMBL document CHEMBL1126207, “Base-catalyzed isomerization of retinoic acid. Synthesis and differentiation-inducing activities of 14-alkylated all-trans-, 13-cis-, and 20,14-retro-retinoic acids” (1992)
Calls of active or inactive are those of the source. The calls are words filed in the database; no cut-off is given here.

Tested on: HL-60
Experiment: Concentration required for 50% inhibition of differentiation-inducing activity against human promyelocytic leukemia cell line HL-60
Assay type: functional
Conditions: read-out: ED50 (the source's name)
Summary of the method: (§1)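 HL-60 cells kept in suspension in RPMI1640 with 5% FCS plus penicillin G/streptomycin, 37 °C, 5% CO2. Seeded near 8 × 10^4 cells/mL, compound added from 0.2 mM ethanol stock (final ethanol below 0.5%), 4-day incubation. Differentiation by NBT reduction (20 min, 37 °C, 0.2% NBT with TPA), formazan-positive cells counted on ≥200 cells; ED50 taken from NBT data; retinoic acid run concurrently.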

| SMILES | EC50 |
| --- | --- |
| C=C(/C=C/C=C(C)/C=C/C1=C(C)CCCC1(C)C)C(C)(C)C(=O)O | > 1000 nM |
| CC1=C(/C=C/C(C)=C/C=C/C(C)=C(/C)C(=O)O)C(C)(C)CCC1 | 63 nM |
| CC\C(C(=O)O)=C(C)/C=C/C=C(C)/C=C/C1=C(C)CCCC1(C)C | 680 nM |
| C=C(/C=C/C=C(C)/C=C/C1=C(C)CCCC1(C)C)C(C)C(=O)O (stereo not given) | 55.1 nM |

The remaining lines, values ahead:

| EC50 | SMILES |
| --- | --- |
| 52 nM | C=C(/C=C/C=C(C)/C=C/C1=C(C)CCCC1(C)C)CC(=O)O |
| 13 nM | CC1=C(/C=C/C(C)=C/C=C/C(C)=C(\C)C(=O)O)C(C)(C)CCC1 |
| 5.9 nM | CC1=C(/C=C/C(C)=C/C=C/C(C)=C\C(=O)O)C(C)(C)CCC1 [ISOTRETINOIN] |
| 2.4 nM | CC1=C(/C=C/C(C)=C/C=C/C(C)=C/C(=O)O)C(C)(C)CCC1 [TRETINOIN] |

Tested on: HL-60
Experiment: Concentration required for 50% inhibition of differentiation-inducing activity against human promyelocytic leukemia cell line HL-60; IA is inactive
Assay type: functional, cell-based
Conditions: not given
Summary of the method: as §1

| SMILES | ED50 |
| --- | --- |
| CC1=C(/C=C/C(C)=C/C=C/C(C)=C(/C(=O)O)C(C)C)C(C)(C)CCC1 | inactive |
| CC1=C(/C=C/C(C)=C/C=C/C(C)=C(\C(=O)O)C(C)C)C(C)(C)CCC1 | inactive |
